Results reported in ChEMBL document CHEMBL4368914, “Tricyclic Indazoles-A Novel Class of Selective Estrogen Receptor Degrader Antagonists” (J Med Chem, 2019).
In brackets after ≈: the same amount, converted by molar mass.

Tests used:
[1] = Clearance in dog at 0.5 mg/kg, iv or 1 mg/kg, po; format: ADME, organism-based, Canis lupus familiaris; details: in vivo
Outline: (§1)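 Single IV dose of 0.5 mg/kg and oral dose of 1 mg/kg in rat and dog. Both routes were formulated in 5% DMSO:95% hydroxypropyl β-cyclodextrin (30% w/v), at 1 mL/kg IV and 4 mL/kg PO.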

[2] = Apparent permeability in human Caco2 cells at 10 uM; format: ADME, cell-based; details: Caco-2
Outline: (§2)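 Compound at 10 μM incubated on cultured Caco-2 or MDCK cells. Permeability was measured apical-to-basolateral and basolateral-to-apical, and efflux ratio was taken as (B to A)/(A to B).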

[3] = Intrinsic clearance in human hepatocytes assessed per million cells; format: ADME, cell-based, Hepatocyte; details: read-out: CLH
Outline: (§3)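 Rate of metabolism (µl/min/10⁶ cells) measured from DMSO stock in isolated hepatocytes diluted to 1x10⁶ cells/mL.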

Estrogen receptor [4] = molecular target: T1, Estrogen receptor (Homo sapiens, UniProt P03372); experiment: Binding affinity to recombinant human GST-tagged ERalpha LBD expressed in baculovirus-infected insect cells by lantha screen assay
T1 sequence (P03372 whole entry): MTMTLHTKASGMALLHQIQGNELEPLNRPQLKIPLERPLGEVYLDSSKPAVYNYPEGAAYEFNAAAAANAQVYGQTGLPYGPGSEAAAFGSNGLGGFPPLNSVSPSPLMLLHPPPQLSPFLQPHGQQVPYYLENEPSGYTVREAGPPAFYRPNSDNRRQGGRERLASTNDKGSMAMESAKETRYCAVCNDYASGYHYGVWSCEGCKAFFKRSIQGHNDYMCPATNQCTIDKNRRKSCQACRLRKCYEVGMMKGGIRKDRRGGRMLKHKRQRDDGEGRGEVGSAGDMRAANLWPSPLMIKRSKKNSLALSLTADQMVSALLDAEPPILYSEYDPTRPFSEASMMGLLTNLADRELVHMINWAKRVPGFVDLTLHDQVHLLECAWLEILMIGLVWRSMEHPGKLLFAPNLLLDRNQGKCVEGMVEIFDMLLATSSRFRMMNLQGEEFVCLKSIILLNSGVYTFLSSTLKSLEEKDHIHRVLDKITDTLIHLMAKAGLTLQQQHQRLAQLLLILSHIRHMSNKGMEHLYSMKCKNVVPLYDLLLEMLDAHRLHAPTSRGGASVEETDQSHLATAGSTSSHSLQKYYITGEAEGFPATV

Cytochrome P450 1A2 = molecular target: T2, Cytochrome P450 1A2 (Homo sapiens, UniProt P05177); experiment: Inhibition of CYP1A2 in human liver microsomes; format: ADME
T2 sequence (P05177 whole entry): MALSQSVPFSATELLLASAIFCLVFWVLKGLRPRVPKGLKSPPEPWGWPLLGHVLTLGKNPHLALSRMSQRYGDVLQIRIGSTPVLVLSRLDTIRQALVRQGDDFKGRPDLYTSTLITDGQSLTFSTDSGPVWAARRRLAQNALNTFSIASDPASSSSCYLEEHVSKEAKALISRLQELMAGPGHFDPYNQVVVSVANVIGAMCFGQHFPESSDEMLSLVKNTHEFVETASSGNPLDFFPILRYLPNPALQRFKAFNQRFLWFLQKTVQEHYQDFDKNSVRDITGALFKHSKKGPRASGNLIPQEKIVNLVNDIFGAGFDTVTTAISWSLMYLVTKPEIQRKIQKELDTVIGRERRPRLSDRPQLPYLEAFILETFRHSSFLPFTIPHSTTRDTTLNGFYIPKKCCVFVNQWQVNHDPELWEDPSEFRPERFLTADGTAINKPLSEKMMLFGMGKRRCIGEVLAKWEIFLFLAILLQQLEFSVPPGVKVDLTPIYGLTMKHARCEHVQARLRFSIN
Outline: (§4)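 High-throughput human liver microsome assay across a panel of five CYP isoforms, giving IC50.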

[5] = Stability in pH 10 deuterated buffer assessed as compound remaining after 8 days by 1H NMR spectroscopy; format: physicochemical; details: pH 10, 192 h
Outline: (§5)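 Compound diluted from a 25 mM DMSO-d6 stock to a final 1 mM in each deuterated buffer. Followed by ¹H NMR (500 MHz, water suppression, 64 scans) and LC-MS at 0, 24, 72 and 192 h (8 days).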

[6] = Efflux ratio of apparent permeability in MDCK cells at 10 uM; format: ADME, cell-based, Canis lupus familiaris; details: dog; outline: as §2
[7] = Stability in pH 4 deuterated buffer assessed as compound remaining after 8 days by 1H NMR spectroscopy; format: physicochemical; details: pH 4, 192 h; outline: as §5
[8] = Fraction unbound in Alderley Park Han Wistar rat plasma by equilibrium dialysis; format: ADME, cell-free
Outline: (§6)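 Equilibrium dialysis from DMSO stock in 10% plasma, either Alderley Park Han Wistar rat plasma or human plasma.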

[9] = AUC in rat at 1 mg/kg, po; format: ADME, organism-based; details: in vivo; outline: as §1
[10] = Half life in dog at 0.5 mg/kg, iv or 1 mg/kg, po; format: ADME, organism-based, Canis lupus familiaris; details: in vivo; outline: as §1
[11] = Oral bioavailability in rat at 1 mg/kg; format: ADME, organism-based; details: in vivo; outline: as §1
Cytochrome P450 2D6 = Cytochrome P450 2D6 (Homo sapiens, UniProt P10635); experiment: Inhibition of CYP2D6 in human liver microsomes; format: ADME; outline: as §4
[12] = Glutathione reactivity in human liver microsomes assessed as GSH trapping ratio of compound to clozapine; format: ADME, Microsome
Outline: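 Glutathione trapping in human liver microsomes, expressed as a ratio to clozapine.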

Cytochrome P450 2C19 = Cytochrome P450 2C19 (Homo sapiens, UniProt P33261); experiment: Inhibition of CYP2C19 in human liver microsomes; format: ADME; outline: as §4
[13] = AUC in dog at 1 mg/kg, po; format: ADME, organism-based, Canis lupus familiaris; details: in vivo; outline: as §1
[14] = Intrinsic clearance in rat hepatocytes assessed per million cells; format: ADME, cell-based, Hepatocyte; details: read-out: CLH; outline: as §3
[15] = Volume of distribution at steady state in rat at 0.5 mg/kg, iv or 1 mg/kg, po; format: ADME, organism-based; details: in vivo, read-out: Vdss; outline: as §1
[16] = Fraction unbound in dog plasma by equilibrium dialysis; format: ADME, cell-free, Canis lupus familiaris
[17] = Intrinsic clearance in dog hepatocytes assessed per million cells; format: ADME, cell-based, Canis lupus familiaris, Hepatocyte; details: read-out: CLH; outline: as §3
[18] = Solubility of the compound in phosphate buffer at pH 7.4 after 24 hrs; format: physicochemical
Outline: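 Solubility in aqueous phosphate buffer at pH 7.4 after 24 h at 25 °C.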

[19] = Oral bioavailability in dog at 1 mg/kg; format: ADME, organism-based, Canis lupus familiaris; details: in vivo; outline: as §1
[20] = Clearance in rat at 0.5 mg/kg, iv or 1 mg/kg, po; format: ADME, organism-based; details: in vivo; outline: as §1
[21] = Apparent permeability in MDCK cells at 10 uM; format: ADME, cell-based, Canis lupus familiaris; details: dog; outline: as §2
[22] = Lipophilicity, log D of the compound at pH 7.4 by shake flask method; format: physicochemical; details: buffer
Outline: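 Shake-flask measurement of logD at pH 7.4.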

Estrogen receptor [23] = molecular target: T1, Estrogen receptor; experiment: Induction of ERalpha degradation in human MCF7 cells after 18 to 24 hrs by in multiplexed cell assay; format: cell-based
Outline: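 MCF-7 cells were kept at 37 °C, 5% CO₂ in phenol red-free RPMI1640 with 5% charcoal-stripped FCS and 2 mmol/L glutamine. Compounds came from 10 mmol/L DMSO stocks.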

[24] = Volume of distribution at steady state in dog at 0.5 mg/kg, iv or 1 mg/kg, po; format: ADME, organism-based, Canis lupus familiaris; details: in vivo, read-out: Vdss; outline: as §1
[25] = Fraction unbound in 10% human plasma by equilibrium dialysis; format: ADME, cell-free; details: 10% plasma; outline: as §6
[26] = Fraction unbound in mouse plasma by equilibrium dialysis; format: ADME, cell-free
[27] = Half life in rat at 0.5 mg/kg, iv or 1 mg/kg, po; format: ADME, organism-based; details: in vivo; outline: as §1
[28] = Efflux ratio of apparent permeability in human Caco2 cells at 10 uM; format: ADME, cell-based; details: Caco-2; outline: as §2
[29] = Stability in pH 7.4 deuterated buffer assessed as compound remaining after 8 days by 1H NMR spectroscopy; format: physicochemical; details: pH 7.4, 192 h; outline: as §5

Chain of Cytochrome P450 2C19 (P33261 whole entry): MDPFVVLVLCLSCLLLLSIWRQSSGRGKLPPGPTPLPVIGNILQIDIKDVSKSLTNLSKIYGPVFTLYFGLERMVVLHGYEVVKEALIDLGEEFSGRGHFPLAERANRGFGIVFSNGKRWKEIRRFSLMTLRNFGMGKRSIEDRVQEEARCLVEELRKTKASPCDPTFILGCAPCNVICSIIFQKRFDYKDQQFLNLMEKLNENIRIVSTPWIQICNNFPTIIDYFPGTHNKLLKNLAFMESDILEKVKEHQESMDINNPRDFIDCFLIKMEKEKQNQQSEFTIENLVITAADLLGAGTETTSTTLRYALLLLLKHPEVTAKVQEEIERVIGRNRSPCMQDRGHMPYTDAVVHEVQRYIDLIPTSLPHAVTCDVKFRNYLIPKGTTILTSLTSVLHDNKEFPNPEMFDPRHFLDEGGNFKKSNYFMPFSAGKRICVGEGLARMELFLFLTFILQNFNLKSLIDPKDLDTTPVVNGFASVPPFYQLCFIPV
Chain of Cytochrome P450 2D6 (P10635 whole entry): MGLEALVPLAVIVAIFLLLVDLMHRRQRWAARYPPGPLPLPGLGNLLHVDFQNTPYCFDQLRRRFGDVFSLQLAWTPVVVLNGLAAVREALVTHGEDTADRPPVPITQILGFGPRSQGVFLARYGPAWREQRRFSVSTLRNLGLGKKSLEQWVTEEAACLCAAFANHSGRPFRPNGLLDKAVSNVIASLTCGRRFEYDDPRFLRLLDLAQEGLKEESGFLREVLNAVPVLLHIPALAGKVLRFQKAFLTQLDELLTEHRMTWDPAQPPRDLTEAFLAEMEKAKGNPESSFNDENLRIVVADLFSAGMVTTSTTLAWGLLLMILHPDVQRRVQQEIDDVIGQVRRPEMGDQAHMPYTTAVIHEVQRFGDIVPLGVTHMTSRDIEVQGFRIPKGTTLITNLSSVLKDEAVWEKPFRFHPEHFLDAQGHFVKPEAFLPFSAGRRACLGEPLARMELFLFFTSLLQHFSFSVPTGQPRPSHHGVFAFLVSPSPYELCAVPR

clearance [1]: 0.168 L/h/kg
Papp at 10 µM [2]: 62 nm/s
hepatocyte CLint [3]: 5 µL/min/1e6 cells
IC50 (Estrogen receptor [4]): 1 nM
IC50 (Cytochrome P450 1A2): > 30000 nM
Stability [5]: Stable
efflux ratio at 10 µM [6]: 1.7
Stability [7]: Stable
fraction unbound [8]: 0.022
AUC [9]: 0.21 µM·h
half-life [10]: 6.8 h
bioavailability [11]: 51%
IC50 (Cytochrome P450 2D6): > 30000 nM
Ratio [12]: < 0.04
IC50 (Cytochrome P450 2C19): > 30000 nM
AUC [13]: 6.6 µM·h
hepatocyte CLint [14]: 18 µL/min/1e6 cells
Vd [15]: 1 L/kg
fraction unbound [16]: 0.0087
hepatocyte CLint [17]: 9.6 µL/min/1e6 cells
solubility at 24 h [18]: 810 µM (≈ 358 µg/mL)
bioavailability [19]: 45%
clearance [20]: 1.92 L/h/kg
Papp at 10 µM [21]: 84 nm/s
logD [22]: 2.5
IC50 (Estrogen receptor [23]): 1 nM
Vd [24]: 0.36 L/kg
fraction unbound [25]: 0.0092
fraction unbound [26]: 0.012
half-life [27]: 1.3 h
efflux ratio at 10 µM [28]: 2.2
Stability [29]: Stable
SMILES: COc1cc(/C=C/C(=O)O)ccc1[C@@H]1c2ccc3[nH]ncc3c2C[C@@H](C)N1CC(C)(F)F
